Compound activity: PubChem BioAssay, several laboratories
A selection: hits, their analogues and other compounds. The true share with any hit is near 3.9%.
Jurkat NFkB inh = inhibitors of induced NF-kB luciferase reporter, primary screen, TCR NF-kB activation inhibitor project, cell-based, luminescence, uHTS; Jurkat, PMA/ionomycin-induced NF-kB luciferase reporter; inhibition, % at 4 µM; 330,000 compounds, 0.53% hits; AID 435003, 2010; in the data active = inhibition above about 50%
Gli-Sufu antag = Gli-Sufu pathway antagonists, primary screen, luciferase luminescence, Sufu-KO-LIGHT cells, uHTS; 340,000 compounds, 0.74% hits; Sufu-KO-LIGHT fibroblasts, Gli luciferase reporter luminescence; inhibition, % at 5 µM; AID 588413, 2011;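 active = inhibition above about 55%, limit read from the data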;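 note: 0% = DMSO-treated cells and 100% = wells with medium but no cells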
XBP1 UPR activ = activators of adaptive XBP1 UPR arm, primary screen, cell-based, CHO-XBP1 luciferase reporter, luminescence, uHTS; IRE1-XBP1 UPR activation; percent of tunicamycin response, DMSO as zero; activation, % at 20 µM; 330,000 compounds, 0.33% hits; AID 463104, 2010;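 active = versus positive control, 20 µM dose yields 30% or more activation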;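 note: 100% = tunicamycin at 10 µg/mL and 0% = DMSO only wells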
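incubation = overnight seeding at 37 °C, 6 h compound treatment at 37 °C | assay system = CHO-XBP1 cells stably carrying IRE1-XBP1-driven luciferase reporter | input = 1000 cells per well | detection = luciferase luminescence | dosing = single point, 20 µM final compound, 1% DMSO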
CHOP inh = inhibitors of CHOP promoter induction, primary screen, cell-based, unfolded protein response, luciferase reporter; 220,000 compounds, 3.8% hits; inhibition, % at 10 µM; AID 2732, 2010; CHO-K1 CHOP-promoter luciferase, tunicamycin-induced, 15-18 h;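 active = compounds that reduced the stress-induced luciferase reporter signal by more than about 70% of percent inhibition, limit read from the data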;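 note: 0% = tunicamycin plus vehicle and 100% = wells without tunicamycin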
UPR CHOP act = activators of apoptotic CHOP UPR arm, primary screen, cell-based, CHO-CHOP luciferase reporter, luminescence, uHTS. UPR activation; percent of tunicamycin response over DMSO baseline. activation, % at 10 µM. 330,000 compounds, 0.34% hits;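 active = at 10 µM dose, activation of 40% or more, normalized to positive control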;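 note: 100% = tunicamycin at 10 µg/mL and 0% = DMSO alone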
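Dosing – one dose, 10 µM in 0.5% DMSO · System – CHO-CHOP cells, stable luciferase reporter of PERK-eIF2a-CHOP signalling · Input – 500 cells/well · Control set – tunicamycin 10 µg/mL final as positive, DMSO-only wells as negative · Timing – 6 h compound treatment, 37 °C · Measure – % activation vs tunicamycin · Technique – luminescence read with Steady-Glo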
697 NFkB inh = inhibitors of PMA/ionomycin-induced NF-kB reporter, 697 cells, primary screen, B-cell NF-kB inhibitor project, cell-based, luminescence, uHTS. 697 B-cell NF-kB luciferase reporter, 16 h. inhibition, % at 4 µM. 330,000 compounds, 0.33% hits. AID 435022, 2010; in the data active = inhibition above about 35%
Jurkat NFkB conf = PMA/ionomycin-induced NF-kB reporter inhibitors, Jurkat retest, confirmation, T-cell NF-kB inhibitor project, cell-based, luminescence, single concentration; shares compounds with Jurkat NFkB inh; 2,700 compounds, 27% hits; Jurkat NF-kB luciferase, 16 h; inhibition, % at 4 µM;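 active = inhibition reaching about 45% at 4 µM in either replicate, limit read from the data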;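 note: plate controls were PMA/ionomycin stimulated DMSO wells for no effect and unstimulated DMSO wells for full effect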
An asterisk follows results filed as active; / = no result given.

SMILES	Jurkat NFkB inh	Gli-Sufu antag	XBP1 UPR activ	CHOP inh	UPR CHOP act	697 NFkB inh	Jurkat NFkB conf
CCOC(=O)COc1cccc2c(=O)n(CC(=O)NCc3ccc(F)cc3)ccc12	72*	49	9	-25	0	-14	53*
Cn1c(C(=O)Nc2ccc3c(c2)OCO3)cc2sccc21	-160	-61	3	4	0	-140	-63
O=C(c1ccccc1-n1cccc1)N1N=C(C(F)F)CC1(O)C(F)F (configuration not stated)	-24	-7	-1	23	1	-35	/
COc1ccc(/C=N/NC(=O)c2cccnc2)cc1Cn1nc([N+](=O)[O-])c(Br)c1C	52*	/	5	-12	-2	-41	41
O=C1C(Cl)=C(N2CCCCCC2)C(=O)N1c1ccc(Cl)cc1	7	0	-5	/	2	-7	/
CC(OC(=O)C1CCCC1)C(=O)Nc1ccc(S(N)(=O)=O)cc1 (configuration not stated)	-3	6	2	/	1	-6	/
NC(N)=NN=C1CCCCCCCCCCC1	69*	3	-1	34	1	-44	24
COc1nc(Nc2ccc(O)cc2)nc(OC(C(F)(F)F)C(F)(F)F)n1	4	10	2	66	0	1	/
Cc1cccc(-c2noc(-c3ccc4c(c3)OCO4)n2)c1	-187	-78	-2	5	-2	-200	-99
O=C(Nc1nc2ccccc2[nH]1)c1cccc(Br)c1	-152	-16	3	/	6	-207	-115
O=C(Nc1ccc(Br)cc1)NC1CCCCCCC1	-179	-105	-3	/	5	-219	-81
CCCCCN1C=CC(=C2C(=O)c3ccccc3C2=O)C=C1	60*	59*	-12	98*	-10	-18	40
COc1cc(C(=O)Nc2ccc3c(c2)C(=O)c2ccccc2C3=O)cc(OC)c1OC	/	9	/	-21	/	/	/
Fc1ccccc1CSc1nc2ccccc2[nH]1	-154	-72	2	42	-3	-246	-86
CC(C)Nc1ccc(C(CC(N)=O)NC(=O)Cc2ccc(Br)cc2)cc1[N+](=O)[O-] (configuration not stated)	84*	40	0	-15	0	-40	58*
CCN(CC)S(=O)(=O)c1cccc(C(=O)NNC(=O)C2=NN(c3ccccc3)C(=O)CC2)c1	2	-8	-6	/	2	3	/
CN(CCNC(=O)c1ccc(CS(=O)(=O)c2c(Cl)cccc2Cl)o1)CCc1ccccc1	2	16	-2	/	2	4	/
Cc1nn(-c2ccccc2)c(C)c1/C=N/NC(=O)c1cc(-c2ccc(Br)s2)[nH]n1	62*	2	15	70*	3	-19	28
COc1ccc(NC(=O)c2ccc(COc3ccccc3OC)o2)cc1OC	-11	-4	-3	5	1	-15	/
Nc1ccc(N=Nc2ccccc2)c2cccnc12	84*	15	15	/	5	-85	-2
C=CC(=O)Nc1cccc(Oc2cc(Cl)nc3[nH]ccc23)c1	9	-13	-2	/	3	-17	/
O=c1c2sc(-c3ccccc3)cc2nc2n1CCCCC2	-166	-92	0	-7	6	-209	-123
Cc1ccc(C)c(CSc2nc3[nH]ncc3c(=O)[nH]2)c1	66*	27	-3	40	-3	-30	46
CS(=O)(=O)N1CCN(c2ccccc2NC(=O)Nc2cccc(Cl)c2)CC1	6	-8	-2	/	3	13	/
Cc1c(C(=O)Nc2ccccc2)csc1-c1ccccc1	-266	-133	-2	39	3	6	-195
